Compound activity deposited in PubChem by Sanford-Burnham Center for Chemical Genomics.
Rows were chosen to be rich in hits. Some 1.5% of all compounds tested hit in one or more screens of this group.
APJ antagonist: antagonists of human APJ apelin receptor | inhibition, % at 20 µM | P35414 | CHO-K1 APJ beta-arrestin complementation, luminescence | 0.32% of 330,000 active;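 active means inhibition above about 40% at 20 µM, limit read from the data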;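 further: cells challenged with 10 nM apelin-13 agonist together with compound; plate controls were apelin-13 plus DMSO wells for no effect and DMSO wells lacking apelin-13 for full effect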
CXCR6 block: inhibitors of human CXCR6 receptor; O00574; CHO-K1 PathHunter CXCR6 beta-arrestin, luminescence; inhibition, % at 20 µM; 0.36% of 360,000 active; in the data active means inhibition above about 34%, passing the limit was not always enough;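 further: antagonist mode with CXCL16 agonist at 10 nM final; 0% = 10 nM CXCL16 with DMSO and 100% = unstimulated wells without agonist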
EBI2 antag: EBI2 (human) antagonism. P32249. 0.81% of 360,000 active. inhibition, % at 5 µM. EBI2 beta-arrestin recruitment, luminescence, 7a,25-OHC stimulated; in the data active means inhibition above about 38%;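 further: enzyme fragment complementation signal reports receptor beta-arrestin coupling in cells; 0% = agonist plus DMSO wells and 100% = wells without agonist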
Target sequence (P32249 whole entry, looked up, the tested form may be a part): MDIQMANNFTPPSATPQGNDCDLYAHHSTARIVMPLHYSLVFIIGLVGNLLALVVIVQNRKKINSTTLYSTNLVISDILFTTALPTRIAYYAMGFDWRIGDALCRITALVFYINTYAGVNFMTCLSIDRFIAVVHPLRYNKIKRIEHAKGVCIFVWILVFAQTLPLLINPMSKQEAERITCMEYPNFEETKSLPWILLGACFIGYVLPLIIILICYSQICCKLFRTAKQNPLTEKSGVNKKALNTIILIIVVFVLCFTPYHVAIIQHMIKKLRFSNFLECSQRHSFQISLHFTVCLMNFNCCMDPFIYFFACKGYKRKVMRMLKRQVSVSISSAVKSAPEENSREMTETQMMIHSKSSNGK
CCR6 antagonist: blocks CCL20-driven beta-arrestin recruitment at human CCR6 | P51684 | CHO-K1 CCR6 PathHunter beta-arrestin, luminescence, CCL20-stimulated | inhibition, % at 20 µM | 0.49% of 340,000 active;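 active means compounds whose inhibition of the agonist-driven luminescence signal at 20 µM reaches about 50%, limit read from the data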;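 further: cells stimulated with CCL20 at 14 nM final; plate controls were DMSO with CCL20 for no effect and DMSO without agonist for full effect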
APJ agonist: agonists of human APJ apelin receptor; P35414; CHO-K1 APJ PathHunter beta-arrestin, luminescence; 0% DMSO wells, 100% apelin; activation, % at 20 µM; 0.11% of 330,000 active; AID 2520;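 active means activation more than six SD over the plate average, tested at 20 µM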;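 further: 0% = DMSO alone and 100% = apelin-13 at 10 nM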
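Assay system: CHO-K1 cells stably expressing ProLink-tagged human APJ and arrestin–beta-gal acceptor. Compound dosing: 20 µM single point, 1% DMSO. Times: 16-18 h seeding, 90 min dark compound exposure, 60 min detection. Detection: beta-gal luminescence. Evaluation: APJ–arrestin association signal. Controls: negative DMSO alone, positive Apelin-13 at 10 nM.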
APJ antag conf: confirmation of human APJ apelin receptor antagonists; shares compounds with APJ antagonist; inhibition, % at 20 µM; APJ beta-arrestin recruitment, luminescence, antagonist mode; 66% of 950 active; AID 2766; in the data active means inhibition above about 50%
* marks the source's active call; other numbers are inactive results; . = no result given.

SMILES	APJ antagonist	CXCR6 block	EBI2 antag	CCR6 antagonist	APJ agonist	APJ antag conf
COCCN(C(=O)CSc1nnc(-c2ccco2)n1C)c1c(N)n(CC(C)C)c(=O)[nH]c1=O	-64.1	2.7	4.2	10.9	-1.3	.
CC(C)C(NC(=O)C1(NC(=O)OCc2ccccc2)CCCC1)C(=O)O (stereo unspecified)	.	-2.8	6.2	-1.6	.	.
N#C/C(=N\Nc1ccc(S(=O)(=O)N2CCCCCC2)cc1)C(N)=S	48.2*	17.2	11.8	31.5	-7.4	64.4*
CCCCS(=O)(=O)/C=C\C=C/S(=O)(=O)CCCC	68.7*	78.2*	50.7*	81.4*	-6.9	89.1*
Cc1ccc(N2CC(NC(=O)C(=O)c3c[nH]c4ccccc34)CC2=O)cc1C (stereo unspecified)	-24.3	-2.7	12.6	-7.6	-1.1	.
CCN(CC(=O)NCc1cccs1)C(=O)c1cccc(S(=O)(=O)N(CC)c2ccccc2)c1	.	-3.1	4.4	10.9	.	.
O=C(N/N=C/c1cc(Br)cc([N+](=O)[O-])c1O)c1ccc(NC(=O)c2ccc(F)cc2)cc1	49.3*	28.3	17.9	69.4*	-9.1	86.0*
CC(=O)Nc1ccc(NC(=O)C2(C)CC2(Cl)Cl)cc1 (stereo unspecified)	91.4*	-3.9	-2.4	6.7	0.5	33.3
CCOC(=O)C1CCN(S(=O)(=O)c2cc(C(=O)OC)n(C)c2)CC1	10.9	8.4	-0.5	8.9	-3.7	.
CC1=NN(C(N)=S)C(=O)C1N=Nc1ccc(O)cc1 (stereo unspecified)	12.6	5.7	-3.4	27.2	-5.0	.
CCCCn1c(NC(=O)c2ccccc2Cl)c(C#N)c2nc3ccccc3nc21	43.5*	6.5	1.3	27.9	-13.4	36.1
NC(=S)NNC(=S)Nc1ccccc1	41.4*	7.0	-6.9	4.7	-4.4	52.8*
COC(=O)c1cccc(NC(=O)Nc2ccc(Cl)cc2Cl)c1	-12.8	-9.1	-10.1	-6.3	-4.5	.
O=C(CNC(=O)c1ccco1)NCC(=O)OCC(=O)c1ccc(Cl)c([N+](=O)[O-])c1	82.5*	58.2*	12.0	89.1*	-33.4	146.6*
Cc1ccc(/C=N/NC(=O)CN2CCN(Cc3ccccc3Cl)CC2)o1	-0.5	-3.8	25.3	7.2	3.7	.
COc1ccc(C(=O)N/N=C/c2sc(N3CCOCC3)nc2-c2ccccc2)cc1OC	-14.8	2.3	-9.5	-10.0	-0.7	.
O=c1c2cc([N+](=O)[O-])cc([N+](=O)[O-])c2[nH]n1-c1ccccc1	40.5*	39.4	9.6	56.2*	-8.8	75.5*
Cc1noc(C)c1COc1cccc(C(=O)NC(C)(C)C)c1	15.0	7.5	-7.5	9.3	-3.8	.
Cc1[nH]n(-c2ccccc2)c(=O)c1C(c1ccc(O)c([N+](=O)[O-])c1)c1c(C)[nH]n(-c2ccccc2)c1=O	40.1*	21.0	10.8	45.5	-3.8	41.3
CCCNc1c(N)c(=O)oc2ccccc12	56.5*	-2.8	-2.2	1.6	1.0	33.0
O=C1NC[C@@H](CCCCN2C[C@H](Cc3ccccc3)N(CCC3CCCCC3)C(=O)C2=O)N(CC2CCCCC2)C1=O	.	0.1	-1.8	.	.	.
CSc1ccc(/C=C(\C#N)C(=O)NC2CCCCC2C)cc1 (stereo unspecified)	6.1	11.4	32.2	32.1	-0.5	.
COc1cccc2sc(Nc3nnc(-c4cccs4)o3)nc12	41.6*	13.0	16.2	29.5	-6.0	3.4
COc1ccc(-n2nnnc2C(c2cccs2)N2CCN(C/C=C/c3ccccc3)CC2)cc1 (stereo unspecified)	.	-1.1	42.4	.	.	.
COc1ccc(Br)c(OC)c1C(=O)NC(=O)Nc1nc(C)cc(C)n1	-12.4	4.3	11.4	0.6	0.8	.
SMILES	APJ antagonist	CXCR6 block	EBI2 antag	CCR6 antagonist	APJ agonist	APJ antag conf
COc1ccc(NS(=O)(=O)c2cc([N+](=O)[O-])ccc2N/N=C\c2c(C)[nH]c3ccccc23)cc1	74.9*	35.9	19.6	41.1	-19.2	99.4*
CC(=O)Nc1cc(C(=O)OCC(=O)c2ccc(Cl)cc2Cl)ccc1C	52.4*	5.7	0.7	11.9	-6.5	24.7
CC1=NS(=O)(=O)NC(C)(C)C1	.	-5.7	9.8	2.0	.	.
CCCCCOC(=O)c1c(N)n(CCOC)c2nc3ccccc3nc12	43.5*	7.8	11.3	9.3	-11.1	-3.1
CC(C)(C)OC(=O)N1CCC[C@H]1c1nnc(SCC(=O)Nc2ccc(Br)cc2)o1	55.4*	35.8*	16.3	47.3	-9.3	72.2*
Cc1nnc(SCC(=O)NNC(=O)c2ccc(F)cc2)n1Cc1ccccc1	2.0	2.8	1.7	5.2	1.8	.
Cc1cc(C)c2nc3sc(C(=O)N4CCOCC4)c(N)c3cc2c1	43.6*	1.9	33.1	10.4	-9.7	30.1
